The values that follow come from ChEMBL document CHEMBL4011629, “New Disubstituted Quindoline Derivatives Inhibiting Burkitt's Lymphoma Cell Proliferation by Impeding c-MYC Transcription” (J Med Chem, 2017).

Calls of active or inactive are those of the source. The calls are words filed in the database; no cut-off is given here.

Data set [1] is filed under the species Homo sapiens. Briefly: Inhibition of NM23-H2 binding to c-Myc G-quadruplex DNA in human Raji cells up to 4 uM after 6 hrs by ChIP-PCR method. It counts as cell-based.
In data set [2] the test system is Raji. Briefly: Induction of apoptosis in human Raji cells assessed as upregulation of cleaved caspase-9 expression up to 4 uM after 12 hrs by Western blot method. It counts as functional, cell-based. An outline of the steps: (§1)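 After compound exposure (12 h for cell-cycle and apoptosis markers), RAJI cells were lysed in 1% NP-40 buffer. Protein at 50 μg per lane was run on 3–12% SDS-PAGE and transferred to nitrocellulose. Blots were probed with primary antibodies (GAPDH as loading reference) and detected with an HRP secondary and enhanced chemiluminescence.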
Background: In western blotting, separated proteins are transferred to a membrane and probed.

Data set [3] concerns Raji. The experiment in a line: Cell cycle arrest in human Raji cells assessed as accumulation at S phase after 6 hrs by propidium iodide staining based flow cytometry (reference value: 32.2%). It counts as functional.
For data set [4], the system named is Raji. Briefly: Cell cycle arrest in human Raji cells assessed as accumulation at G2/M phase after 24 hrs by propidium iodide staining based flow cytometry (reference value: 24.4%). The data set is classed as functional.
The subject of the next data set is U-266. Briefly: Antiproliferative activity against human U266B1 cells after 12 hrs by MTT assay. The data set is classed as functional, cell-based. The conditions noted are these: U-266, 12 h. An outline of the steps:
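RAJI, CCRF-CEM and U266B1 cells were seeded at 5 × 10^3 cells per well and exposed to compound for 12 h, with a DMSO vehicle control. MTT at 0.5 mg/mL was added for 4 h at 37 °C, then lysis solution overnight at 37 °C, and A570 was read. Assays were run in triplicate. IC50 was taken from the percentage survival relative to the negative control.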
In general terms: Tetrazolium assays rely on reduction of a dye to a coloured formazan, in cell work by metabolically active cells.

The nature of data set [5]: Inhibition of NM23-H2 binding to 5'-FAM labeled c-Myc Pu27 G-quadruplex DNA (unknown origin) preincubated for 1 hr followed by NM23-H2 addition by electrophoretic mobility shift assay. An outline of the steps:
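Annealed labelled Pu27 (1.5 μM) was preincubated with 10 μM agent or 5% DMSO for 1 h at 25 °C. […] Complexes were resolved on 5% native PAGE in 0.5× TBE at 4 °C, 150 V. Inhibition was taken against the no-compound complex band (set as 100%); three runs, Hill-fit IC50.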

The subject of data set [6] is Raji. The experiment in a line: Induction of apoptosis in human Raji cells assessed as upregulation of cleaved PARP expression up to 4 uM after 12 hrs by Western blot method. The data set is classed as functional, cell-based. An outline of the steps: as §1
In data set [7] the test system is Raji. Briefly: Cell cycle arrest in human Raji cells assessed as accumulation at G2/M phase after 6 hrs by propidium iodide staining based flow cytometry (reference value: 24.4%). It counts as functional. (In flow cytometry, cells or beads pass a laser one at a time.)
Data set [8] relates to Raji. The experiment in a line: Induction of apoptosis in human Raji cells assessed as early apoptotic cells at 1 uM after 48 hrs by Annexin V-FITC/propidium iodide staining based flow cytometry (reference value: 1.8%). It counts as functional. In outline:
(§2)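 RAJI cells exposed to compound or control medium for 12 or 48 h were washed in PBS and resuspended in binding buffer. They were stained with FITC annexin V and PI for 15 min in the dark, and fluorescence was measured by flow cytometry.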

Data set [9] concerns Raji. Briefly: Effect on NM23-H2 protein expression in human Raji cells up to 4 uM up to 48 hrs by Western blot method. The data set is classed as functional, cell-based. In outline: as §1
Data set [10] is filed under the species Homo sapiens. The experiment in a line: Stabilization of c-Myc G-quadruplex DNA in human U266B1 cells assessed as downregulation of c-Myc mRNA level up to 4 uM after 12 hrs by RT-PCR method. It counts as cell-based. An outline of the steps:
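RAJI, CCRF-CEM and U266B1 grown in RPMI 1640 with 10% fetal calf serum at 37 °C, plated at 1 × 10^6 cells/well overnight, then treated 12 h with 4, 2, 1 or 0.5 μM (DMSO control). RNA (2 μg) reverse-transcribed with oligo dT18/M-MLV; c-MYC, NM23-H2 and β-actin amplified by real-time PCR, checked on 1.5% agarose.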

Data set [11] relates to Raji. The experiment in a line: Induction of apoptosis in human Raji cells assessed as downregulation of CDK6 expression after 12 hrs by Western blot method. It counts as functional, cell-based. An outline of the steps: as §1
The species named for data set [12] is Homo sapiens. Briefly: Effect on c-Myc DNA translocated chromosome product in human CA46 cells assessed as decrease in amplification of exon-2 up to 4 uM after 12 hrs by RT-PCR method. The data set is classed as cell-based. In outline:
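RAJI cells, which retain NHE III1, and CA46 cells, which lack NHE III1 and the P1/P2 promoters, were exposed to graded compound concentrations for 12 h. Total RNA (2 μg) was reverse-transcribed with oligo dT18 and M-MLV. c-MYC exons 1 and 2, NM23-H2 and β-actin were amplified by real-time PCR against untreated cells. Three repeats were done; two-tailed unpaired t-test.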

Data set [13] relates to Raji. The experiment in a line: Antitumor activity against human Raji cells xenografted in NOD/SCID nude mouse assessed as reduction in tumor volume at 15 mg/kg, ip administered once daily for 2 weeks relative to control. It counts as functional. An outline of the steps:
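NOD/SCID mice were implanted subcutaneously in the underarm with RAJI cells (5 × 10^6 per 100 μL of RPMI 1640 with 10% serum). Tumours reached […] after 1 week, and mice were then randomised. […] Tumour volume was recorded daily and tumour weight at the end.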

Data set [14] deals with Raji. The experiment in a line: Induction of apoptosis in human Raji cells assessed as necrotic cells at 0.5 uM after 48 hrs by Annexin V-FITC/propidium iodide staining based flow cytometry relative to control. It counts as functional. In outline:
as §2

For data set [15], the system named is Raji. Briefly: Induction of apoptosis in human Raji cells assessed as early apoptotic cells at 1 uM after 12 hrs by Annexin V-FITC/propidium iodide staining based flow cytometry (reference value: 2.3%). It counts as functional. In outline: as §2
The species entered for data set [16] is Homo sapiens. The experiment in a line: Stabilization of c-Myc G-quadruplex DNA in human CA46 cells assessed as decrease in amplification of exon-1 up to 4 uM after 12 hrs by RT-PCR method. It counts as cell-based. An outline of the steps: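 Exon-specific assay: RAJI and CA46 cells exposed to various ligand concentrations for 12 h; total RNA (2 μg) reverse-transcribed with oligo dT18 and M-MLV (42 °C 1 h). c-MYC exon 1 and exon 2, NM23-H2 and β-actin amplified by real-time PCR, products run on 1% agarose; untreated cells as control; three repeats, two-tailed unpaired t test.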

A short description of data set [17]: Drug uptake in human Raji cells at 1 uM after 6 hrs. It counts as ADME, cell-based.
Data set [18] deals with Raji. Briefly: Cell cycle arrest in human Raji cells assessed as accumulation at G2/M phase after 48 hrs by propidium iodide staining based flow cytometry (reference value: 24.4%). It counts as functional.
Data set [19] deals with Raji. The experiment in a line: Effect on NM23-H2 transcription level in human Raji cells up to 4 uM after 12 hrs by RT-PCR method. The data set is classed as functional, cell-based.
Data set [20] concerns Raji. Briefly: Induction of apoptosis in human Raji cells assessed as late apoptotic cells at 1 uM after 48 hrs by Annexin V-FITC/propidium iodide staining based flow cytometry (reference value: 0.1%). It counts as functional. An outline of the steps: as §2
Another data set has as its system Mus musculus. Briefly: Toxicity in NOD/SCID nude mouse xenografted with human Raji cells assessed as reduction in body weight at 15 to 30 mg/kg, ip administered once daily for 2 weeks measured every day during compound dosing. Particulars: in vivo, 336 h. It counts as organism-based. In outline: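 NOD/SCID mice implanted subcutaneously in the underarm with 5 × 10^6 RAJI cells in 100 μL RPMI 1640 with 10% serum; tumours grown about 1 week, then mice randomized. Body weight recorded daily; organ weights taken at end.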

`CN(C)CCCNc1c2ccccc2nc2c1oc1ccc(OCC3CCN(C)CC3)cc12`: the outcome in the data set filed under Homo sapiens [1], in the data set with Raji [2], with Raji [6] and in the data set filed under Homo sapiens [16] was Active. Moreover, the Activity was 18.1% with Raji [3]; 19.3% with Raji [4]; 26.8% in the data set on Raji [7]; 52.9% in the data set on Raji [8]; “Dose-dependent effect” with Raji [11]; 0% in the data set with Raji [14]. In addition, the Activity is given as 18.9% in the data set on Raji [15], 16.6% in the data set with Raji [18], 37% with Raji [20] and “Non-Toxic” in the data set on Mus musculus. For the same compound, the IC50 (usually the concentration needed to halve the response being measured) in the data set with U-266 amounted to 23 µM; in [5] it was 1.56 µM. Also, the result in the data set with Raji [9], in the data set listed under Homo sapiens [10], in the data set filed under Homo sapiens [12] and with Raji [19] was inactive. In addition, the T/C (in general, the result in the treated group divided by that in the control group, in per cent) in the data set on Raji [13] is 33.3%. For the same compound, in data set [17], the Drug uptake result is “Active”.
